Source: PubChem
The list is not random: actives were taken first. Their share in the collection is about 4.5%.
TAAR1 antag – antagonists of human TAAR1. inhibition, % at 3 µM. CHO RD-HGA16 TAAR1, Fluo-8 calcium fluorescence, antagonist. AID 624466. 360,000 tested, 1.5% active. Q96RJ0;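 active means inhibition above a per-plate cutoff, the mean inhibition of test compounds on that plate plus 3 SD, cut at about 49% in these data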;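 further: 0% = DMSO plus EC80 beta-PEA response and 100% = DMSO alone without agonist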
Target sequence (Q96RJ0 whole entry, looked up): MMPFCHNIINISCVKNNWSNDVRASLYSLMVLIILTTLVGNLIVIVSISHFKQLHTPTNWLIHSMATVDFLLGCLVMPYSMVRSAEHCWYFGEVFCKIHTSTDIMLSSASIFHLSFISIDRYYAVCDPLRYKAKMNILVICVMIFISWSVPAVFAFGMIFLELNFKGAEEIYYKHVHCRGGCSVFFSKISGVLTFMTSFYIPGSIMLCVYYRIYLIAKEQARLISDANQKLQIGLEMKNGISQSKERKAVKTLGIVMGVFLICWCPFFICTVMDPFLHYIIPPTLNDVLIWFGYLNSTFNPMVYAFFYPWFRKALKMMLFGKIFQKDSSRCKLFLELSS
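Test system: hTAAR1-expressing CHO RD-HGA16 cells, Gα16-coupled; Probe or stimulus: EC80 β-phenethylamine stimulus; Compound dosing: single nominal final test compound concentration of 3 µM; Timing: 140 s kinetic read after compound, 140 s after agonist; Signal: Fluo-8 calcium-sensitive fluorescence; Measure: % inhibition of agonist calcium response; Controls: DMSO and EC80 PEA controls.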
CHO parental Ca – counter-screen for OX1R antagonists: effect in parental CHO cells; 330,000 tested, 0.63% active; inhibition, % at 5.6 µM; parental CHO-K1, ATP-induced calcium, Fluo-8 fluorescence;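 active means inhibition above that plate's mean sample inhibition plus 3 SD, cut at about 26% in these data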;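 further: 0% = ATP-challenged DMSO wells and 100% = DMSO wells without ATP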
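Material: Parental CHO cells | Reagent: ATP | Compound dosing: Single nominal dose of 5.6 µM per compound | Detection: Intracellular calcium via Fluo-8 no-wash fluorescent dye | Read-out: % inhibition of ATP-induced calcium mobilization | Benchmarks: Low control ATP plus DMSO, high control DMSO only | Replicates: Singlicate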
OX1R antag-1 – blocks the human orexin 1 receptor. O43613. AID 434989. CHO/OX1R cells, Fluo-8 calcium fluorescence, orexin A. inhibition, % at 5 µM. 330,000 tested, 0.43% active;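 active means inhibition above its plate's threshold, mean inhibition of all tested compounds on the plate plus 3 SD, cut at about 37% in these data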;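 further: 0% = orexin A challenge wells and 100% = SB-334867-A antagonist wells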
GPR7 antagonist – human neuropeptides B/W receptor 1 antagonism; 290,000 tested, 1.1% active; inhibition, % at 4.4 µM; GPR7-expressing cells, fluorescence antagonist assay; P48145; in the data active means inhibition above about 16%, passing the limit was not always enough;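 further: cells stimulated with the agonist NPW; 0% = agonist with vehicle and 100% = vehicle without agonist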
Target sequence (P48145 whole entry, looked up): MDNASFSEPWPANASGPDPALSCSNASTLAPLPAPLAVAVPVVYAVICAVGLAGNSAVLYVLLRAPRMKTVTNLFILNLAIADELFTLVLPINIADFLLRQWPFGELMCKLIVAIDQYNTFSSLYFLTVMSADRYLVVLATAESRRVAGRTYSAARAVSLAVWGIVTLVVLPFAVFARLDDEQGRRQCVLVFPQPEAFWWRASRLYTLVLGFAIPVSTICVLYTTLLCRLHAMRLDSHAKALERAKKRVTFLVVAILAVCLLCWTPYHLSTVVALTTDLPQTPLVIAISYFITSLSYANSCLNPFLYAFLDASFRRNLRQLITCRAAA
OX1R antag-2 – blocks the human orexin 1 receptor; OX1R-expressing cells, FRET antagonist read-out; inhibition, % at 6.6 µM; 330,000 tested, 1.8% active; in the data active means inhibition mostly above about 38%, no sharp cut-off; inactive means mostly below about 40%;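 further: 0% = agonist challenge alone and 100% = reference antagonist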
TAAR1 ag – agonists of human TAAR1; activation, % at 3 µM; Q96RJ0; 360,000 tested, 0.99% active; CHO RD-HGA16 TAAR1, Fluo-8 calcium fluorescence; vehicle wells 0%, saturating PEA agonist 100%;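 active means activation above the mean activation of all test compounds in the run plus 3 SD, cut at about 38% in these data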
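Assay system: CHO-derived RD-HGA16 cells with stable Gα16 and human TAAR1; timing: 17-24 h seeding, 75 min 37 °C dye, 30 min RT; read-out: % activation from peak over basal fluorescence ratio, DMSO-to-PEA scaled; measured by: kinetic Fluo-8 calcium fluorescence; benchmarks: low control DMSO, high control PEA (EC100); doses: 3 µM single concentration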
OX1R Fluo8 conf – OX1R (human) antagonism, confirmed | shares compounds with OX1R antag-1 | CHO/OX1R cells, orexin A calcium Fluo-8 fluorescence | inhibition, % at 5 µM | 1,100 tested, 38% active | AID 492963; in the data active means inhibition above about 29%;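 further: 0% = agonist challenge alone and 100% = reference antagonist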
CHO Ca triplic – counter-screen for OX1R antagonists: effect in parental CHO cells; shares compounds with OX1R antag-1; parental CHO-K1, ATP-induced calcium, Fluo-8 fluorescence; inhibition, % at 5.6 µM; 1,100 tested, 9.3% active; AID 492965;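 active means inhibition above a per-plate limit, the mean inhibition of that plate's test compounds plus 3 SD, cut at about 25% in these data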;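 further: 0% = ATP challenge with DMSO and 100% = DMSO without ATP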
* = called active by the depositor.

Cc1ccc(S(=O)(=O)Nc2ccccc2C(C(=O)OC(C)(C)C)C(=O)OC(C)(C)C)cc1 was read as TAAR1 antag 18 and TAAR1 ag 1.
`Cc1ccccc1OCCC(=O)Nc1cccc(S(=O)(=O)Nc2ccccc2Cl)c1` gave TAAR1 antag 41, CHO parental Ca -5, OX1R antag-1 45*, GPR7 antagonist -8, OX1R antag-2 58, TAAR1 ag 7, OX1R Fluo8 conf 26 and CHO Ca triplic -2.
`O=C(NCc1ccccn1)Nc1cccc(Cl)c1` gave TAAR1 antag 21, CHO parental Ca -1, OX1R antag-1 -9, GPR7 antagonist 11, OX1R antag-2 23 and TAAR1 ag 4.
For Cc1ccc(-n2nnnc2SCn2nnc3ccccc3c2=O)c(C)c1 the results were TAAR1 antag 3, CHO parental Ca 8, OX1R antag-1 42*, GPR7 antagonist -6, OX1R antag-2 10, TAAR1 ag 6, OX1R Fluo8 conf 12 and CHO Ca triplic 21.
Screening CC(C)[C@@H]1CC[C@@H](C)C[C@H]1OC[B-](F)(F)F returned TAAR1 antag -18 and TAAR1 ag 0.
`COc1ccc(NS(=O)(=O)c2ccc(SC)cc2)cc1` gave TAAR1 antag -6, CHO parental Ca 1, OX1R antag-1 57*, GPR7 antagonist 12, OX1R antag-2 7, TAAR1 ag 11, OX1R Fluo8 conf 2 and CHO Ca triplic 5.
`Cc1cccc(CC(Cc2nc3ccccc3[nH]2)c2nc3ccccc3[nH]2)c1` (configuration not stated) gave TAAR1 antag 52*, CHO parental Ca 16, OX1R antag-1 36, GPR7 antagonist 13, OX1R antag-2 7, TAAR1 ag 14, OX1R Fluo8 conf 19 and CHO Ca triplic -4.
CN(C)c1ccc(CN2CCC(C(=O)NC(c3ccc(Cl)cc3)c3cnccn3)CC2)cc1 (configuration not stated) was read as TAAR1 antag -14 and TAAR1 ag 3.
Screening COc1cccc(C(=O)NCC(=O)N/N=C/c2c(C)[nH]c3ccccc23)c1 returned TAAR1 antag 17, CHO parental Ca -4, OX1R antag-1 22, GPR7 antagonist 9, OX1R antag-2 8 and TAAR1 ag 6.
`CN(Cc1ccccc1)C(=O)COC(=O)c1cc(NS(=O)(=O)c2cccs2)ccc1O` gave TAAR1 antag 28, CHO parental Ca 18, OX1R antag-1 44*, GPR7 antagonist 12, OX1R antag-2 58, TAAR1 ag 13, OX1R Fluo8 conf 31* and CHO Ca triplic 26*.
For COc1ccc(C2=NCC(CSc3nnc(-c4ccc5c(c4)OCO5)o3)S2)cc1 (configuration not stated) the results were TAAR1 antag 50*, CHO parental Ca 15, OX1R antag-1 47*, GPR7 antagonist -1, OX1R antag-2 14, TAAR1 ag 8, OX1R Fluo8 conf 12 and CHO Ca triplic -1.
For O=S(=O)(NCc1ccccc1)c1ccc(S(=O)(=O)N(Cc2ccccn2)C2CCCC2)cc1 the results were TAAR1 antag 22, CHO parental Ca -5, OX1R antag-1 50*, GPR7 antagonist 0, OX1R antag-2 33, TAAR1 ag 4, OX1R Fluo8 conf 16 and CHO Ca triplic -9.
`C=CCN=C1NC(c2cccc(F)c2)C(C(=O)OC)=C(C)N1C` (configuration not stated) gave TAAR1 antag 1 and TAAR1 ag 0.
Screening Fc1ccc(C2CCCCN2Cc2nc(CC3CC3)no2)cc1 (configuration not stated) returned TAAR1 antag 3, CHO parental Ca -11, OX1R antag-1 -8, GPR7 antagonist -6, OX1R antag-2 5 and TAAR1 ag 11.
Screening CCC(=O)Oc1ccc(NC(=O)c2ccc(S(=O)(=O)N3CCCC3)cc2)cc1 returned TAAR1 antag 18 and TAAR1 ag 10.
`COc1ccc(Cn2c(SCC#N)nc3ccc(N4CCOCC4)cc3c2=O)cc1` gave TAAR1 antag -20, CHO parental Ca -11, OX1R antag-1 -19, GPR7 antagonist -10, OX1R antag-2 25 and TAAR1 ag 3.
Screening O=C(Nc1nnc([C@@H]2C[C@H](O)[C@@H](CO)O2)s1)c1cccc(C(F)(F)F)c1 returned TAAR1 antag 1 and TAAR1 ag 1.
Screening CC(NC(=O)Nc1cccc(Cl)c1)C(c1cccs1)N1CCCC1 (configuration not stated) returned TAAR1 antag -13, CHO parental Ca -18, OX1R antag-1 -17, GPR7 antagonist -3, OX1R antag-2 3 and TAAR1 ag 28.
Screening C[C@@H]1C=CCCO[C@]12C(=O)N(Cc1ccc(Br)cc1)c1cccc(Br)c12 returned TAAR1 antag 34 and TAAR1 ag -1.
Cc1cc(C(=O)N/N=C/c2c(C)[nH]n(-c3ccccc3)c2=O)n[nH]1 was read as TAAR1 antag 12, CHO parental Ca -8, OX1R antag-1 -8, GPR7 antagonist -6, OX1R antag-2 21 and TAAR1 ag -2.
Screening COC(=O)[C@]12C[C@H](CC(=O)NCCCN3CCCC3=O)C(=O)N(Cc3ccccc3)C1=C[C@H](C1CCCC1)O[C@@H]2C returned TAAR1 antag 1 and TAAR1 ag 0.
Screening O=C(OCc1ccc(COC(=O)c2cccnc2Cl)cc1)c1cccnc1Cl returned TAAR1 antag 33, CHO parental Ca 12, OX1R antag-1 58*, GPR7 antagonist -1, OX1R antag-2 18, TAAR1 ag 11, OX1R Fluo8 conf 30* and CHO Ca triplic 36*.
`COc1cccc(C2C(C#N)=C(N)Oc3c2oc(CO)cc3=O)c1OC` (configuration not stated) gave TAAR1 antag 1, CHO parental Ca -7, OX1R antag-1 -8, GPR7 antagonist -3, OX1R antag-2 2 and TAAR1 ag 4.
